From PubChem BioAssay
In the library only some 2% were active in any assay of this set; here they are far more common.
MC4R antag cAMP – MC4R antagonists of cAMP signaling, primary screen, cell-based, TR-FRET, antagonist arm of biased-ligand search. MC4R-expressing cells, MTII-stimulated cAMP, LANCE TR-FRET. Melanocortin receptor 4 (Homo sapiens), P32245. actives 0.48% (n = 360,000). inhibition, % at 6.5 µM;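 active = inhibition above its plate's cutoff, the mean of tested wells on that plate plus 3 SD, cut at about 29% in these data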;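 also: 0% = Melanotan II alone and 100% = Melanotan II plus saturating MCL0020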
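Assay system: human MC4R-expressing U2OS cells; reagent: Melanotan II stimulation of cells; dosing: 6.5 µM single dose; timing: compound 30 min, challenge 1 h, detection 1 h; signal: TR-FRET cAMP assay; replicates: one well per compound, no replicates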
UPR XBP1 act – activators of adaptive XBP1 UPR arm, primary screen, cell-based, CHO-XBP1 luciferase reporter, luminescence, uHTS | IRE1-XBP1 UPR activation; percent of tunicamycin response, DMSO as zero | activation, % at 20 µM | actives 0.33% (n = 330,000) | AID 463104, 2010;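 active = versus positive control, 20 µM dose yields 30% or more activation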;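 also: 100% = tunicamycin at 10 µg/mL and 0% = DMSO only wells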
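Material: CHO cell line with stable XBP1 luciferase reporter; schedule: 16-18 h cell attachment at 37 °C, then 6 h compound exposure; signal: glow luminescence from Steady-Glo reagent; medium: serum-containing F12 medium, 10% FBS; benchmarks: tunicamycin 10 µg/mL and vehicle-only wells; read-out: percent activation relative to tunicamycin reference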
MC4R ag barr – MC4R agonists recruiting beta-arrestin, primary screen, cell-based, luminescence, agonist arm of biased-ligand search. Melanocortin receptor 4 (Homo sapiens), P32245. U2OS MC4R beta-arrestin complementation; percent of melanotan II response, DMSO zero. activation, % at 8.9 µM. actives 0.98% (n = 360,000). AID 540308, 2011;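 active = activation above a per-plate cutoff, the mean activation of sample wells on that plate plus 3 SD, cut at about 8% in these data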
A1 inh – caspase 3/7 activation in MEF A1-2A-BIM cells, primary screen, A1 inhibitor project, cell-based, luminescence, HTS; Caspase-Glo 3/7 luminescence, 3 h; percent of clofoctol response, vehicle zero; caspase activation, % (test concentration not listed); actives 0.066% (n = 330,000); AID 2462, 2010;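 active = over half of replicate activation scores above 10%, or exactly half above 10 with the replicate mean above 10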
UPR CHOP act – activators of apoptotic CHOP UPR arm, primary screen, cell-based, CHO-CHOP luciferase reporter, luminescence, uHTS; UPR activation; percent of tunicamycin response over DMSO baseline; activation, % at 10 µM; actives 0.34% (n = 330,000); AID 449763, 2010;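 active = at 10 µM dose, activation of 40% or more, normalized to positive control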;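 also: 100% = tunicamycin at 10 µg/mL and 0% = DMSO alone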
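Test system: CHO-CHOP cells, stable luciferase reporter of PERK-eIF2a-CHOP signalling | Quantity: 500 CHO-CHOP cells per well | Buffer or medium: F12 plus 10% serum | Compound dosing: 10 µM single point, 0.5% DMSO | Schedule: 6 h compound treatment, 37 °C | Signal: Luciferase luminescence | Control set: Tunicamycin high control, DMSO low control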
MC4R barr ag – MC4R beta-arrestin agonists, retest, confirmation, cell-based, luminescence, U2OS | actives 31% (n = 2,400) | U2OS MC4R beta-arrestin recruitment; scaled DMSO 0%, Melanotan II 100% | shares compounds with MC4R ag barr | AID 602192, 2012 | activation, % at 8.9 µM;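 active = mean activation across replicates above the hit cutoff set in the earlier primary screen, cut at about 8% in these data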
MOR-DOR barr ag – agonists of MOR-DOR heterodimerization, counter-screen for MC4R biased agonist project, cell-based, luminescence; U2OS PathHunter beta-arrestin, beta-gal luminescence; percent of deltorphin B response, DMSO zero; activation, % at 9.2 µM; actives 5.8% (n = 2,400); shares compounds with MC4R ag barr;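 active = mean activation across replicates exceeds the hit threshold derived in the earlier primary screen, cut at about 18% in these data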;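 also: 100% = deltorphin B at 0.9 µM final and 0% = DMSO alone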
The depositor's hits bear a star.

For O=C(Nc1ccc(Oc2ccccc2)cc1)c1ccc2nc([C@@H]3O[C@H](CO)[C@H](O)[C@H](O)[C@H]3O)[nH]c2c1 the results were MC4R antag cAMP 1.5 and MC4R ag barr -0.1.
Screening Cc1ccccc1Oc1ccc2c(c1)[C@@H]1C[C@H](N(C)C(=S)Nc3ccc(F)cc3)[C@H]([C@H](C)O)C(=O)N1CC2 returned MC4R antag cAMP 10.0 and MC4R ag barr 1.9.
Screening CCOc1ccc(C(=O)Nc2ccc(N3CCN(C(=O)c4ccco4)CC3)cc2)cc1Br returned MC4R antag cAMP 1.5, MC4R ag barr 14.4*, MC4R barr ag 2.8 and MOR-DOR barr ag 4.2.
For CCOC(=O)C1CCCN(C(=O)c2cc(C)n(C(C)(C)C)n2)CC1 (centres undefined) the results were MC4R antag cAMP 11.6 and MC4R ag barr 0.8.
CCNC(=O)C1CCCN(C(=O)c2ccc3ccccc3c2)CC1 (centres undefined) was read as MC4R antag cAMP -6.0 and MC4R ag barr 0.3.
C/C(=N\Nc1nc2ccccc2[nH]1)c1ccc2c(c1)OCCO2 was read as MC4R antag cAMP 4.6, UPR XBP1 act 12.3, MC4R ag barr 9.8*, A1 inh -0.6, UPR CHOP act 2.9, MC4R barr ag 6.4 and MOR-DOR barr ag 5.1.
COc1ccc(CCNC(=O)CCSc2nc(-c3ccco3)cc(C(F)(F)F)n2)cc1 was read as MC4R antag cAMP -0.7, UPR XBP1 act -1.5, MC4R ag barr 18.3*, A1 inh -0.1, UPR CHOP act -1.8, MC4R barr ag -1.1 and MOR-DOR barr ag 2.3.
CCOc1ccc(S(=O)(=O)c2ccc(C)cc2)c2c1no[n+]2[O-] was read as MC4R antag cAMP 0.9 and MC4R ag barr -0.1.
Screening O=C(CSc1nc2ccccc2n1CC(=O)N1CCOCC1)N1CCCC1 returned MC4R antag cAMP -0.3, UPR XBP1 act -3.2, MC4R ag barr 0.2, A1 inh 0.0 and UPR CHOP act -0.9.
Screening CCOC(=O)C1=C(C)N(c2ccc(C)c(C)c2)C(=O)/C1=C\c1ccco1 returned MC4R antag cAMP 5.0, UPR XBP1 act -0.8, MC4R ag barr -3.0, A1 inh -0.4 and UPR CHOP act 2.0.
`COc1ccc(Cl)cc1-c1cc(C(=O)Nc2ccc(C)c(NS(C)(=O)=O)c2)[nH]n1` gave MC4R antag cAMP 21.1 and MC4R ag barr 2.0.
Screening CC(C)CNC(=O)C1(C)CCN1C(=O)c1ccc(C(C)(C)C)cc1 (centres undefined) returned MC4R antag cAMP 5.7 and MC4R ag barr 2.5.
Screening COc1ccc2nc(N3C(=O)C(O)=C(C(=O)c4ccco4)C3c3ccc(OC)c(OC)c3)sc2c1 (centres undefined) returned MC4R antag cAMP 15.9 and MC4R ag barr -0.3.
For O=C(OCCN1CCCCC1)c1ccc(Cl)cc1 the results were MC4R antag cAMP -2.0, UPR XBP1 act -2.8, MC4R ag barr -1.8, A1 inh 0.2 and UPR CHOP act 1.6.
For COc1ccc(C2CC(c3ccc(Cl)cc3Cl)n3nc(N)nc3N2)cc1 (centres undefined) the results were MC4R antag cAMP 4.8, UPR XBP1 act -2.2, MC4R ag barr 15.1*, A1 inh -0.4, UPR CHOP act -1.9, MC4R barr ag 13.2* and MOR-DOR barr ag 6.7.
